Our source for the solubility, IC50 and Activity values is ChEMBL document CHEMBL2016497, “Analogs of the RSK inhibitor SL0101: optimization of in vitro biological stability” (Bioorg Med Chem Lett, 2012).

A short description of data set [1]: Solubility of the compound. It is filed as physicochemical.
Data set [2] concerns the target Ribosomal protein S6 kinase alpha-3 (Homo sapiens, UniProt P51812). In words: Inhibition of His-tagged RSK2 expressed in Sf9 cells using ERalpha-Ser167 RLASTND as substrate after 120 mins by chemiluminescence assay.
Data set [3] relates to MCF7. In words: Antiproliferative activity against human MCF7 cells after 48 hrs by CellTiter-GloTM assay. The conditions noted are these: MCF7, 48 h. Type of data set: functional, cell-based. (In general: Cellular ATP, detected with luciferase, serves as a proxy for viable cell number.)
Data set [4] deals with MCF7. In words: Antiproliferative activity against human MCF7 cells at 100 uM after 144 hrs by CellTiter-GloTM assay. Type of data set: functional, cell-based. The method in brief:
(§1)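 Stability time course: MCF7 cells given inhibitor (100μM) at plating (time 0); percentage of growth measured at set time points versus vehicle. n=3 in quadruplicate.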

For data set [5], the system named is MCF7. In words: Antiproliferative activity against human MCF7 cells at 100 uM after 96 hrs by CellTiter-GloTM assay. It is filed as functional, cell-based. Summed up: as §1
The test system of data set [6] is MCF7. In words: Antiproliferative activity against human MCF7 cells at 100 uM after 48 hrs by CellTiter-GloTM assay. It is filed as functional, cell-based. The method in brief:
as §1

Data set [7] deals with MCF7. In words: Down regulation of cyclin D1 level in human MCF7 cells at 100 uM at 96 hrs by immunoblotting analysis relative to control. Type of data set: functional, cell-based. The method in brief:
(§2)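 MCF7 cells treated at 100 μM; at each time point cells were lysed and lysates immunoblotted for cyclin D1 versus control, each compound analyzed on a single membrane.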

The test system of data set [8] is MCF7. In words: Down regulation of cyclin D1 level in human MCF7 cells at 100 uM at 48 hrs by immunoblotting analysis relative to control. It is filed as functional, cell-based. Summed up:
as §2
(In general: A western blot detects proteins with antibodies after separation by electrophoresis.)

Another data set has as its system MCF-10A. In words: Antiproliferative activity against human MCF10A cells at 50 uM after 48 hrs by CellTiter-GloTM assay. It is filed as cell-based. Summed up:
(§3)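 MCF-10A and MCF7 cells exposed to inhibitor at 50 μM; growth compared with vehicle. n=3 in quadruplicate.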

For data set [9], the system named is MCF7. Put plainly: Antiproliferative activity against human MCF7 cells at 50 uM after 48 hrs by CellTiter-GloTM assay. Type of data set: functional, cell-based. Summed up: as §3

Calls of active or inactive are those of the source. The rule behind the calls is not given here.

Chain of Ribosomal protein S6 kinase alpha-3 (P51812 whole entry): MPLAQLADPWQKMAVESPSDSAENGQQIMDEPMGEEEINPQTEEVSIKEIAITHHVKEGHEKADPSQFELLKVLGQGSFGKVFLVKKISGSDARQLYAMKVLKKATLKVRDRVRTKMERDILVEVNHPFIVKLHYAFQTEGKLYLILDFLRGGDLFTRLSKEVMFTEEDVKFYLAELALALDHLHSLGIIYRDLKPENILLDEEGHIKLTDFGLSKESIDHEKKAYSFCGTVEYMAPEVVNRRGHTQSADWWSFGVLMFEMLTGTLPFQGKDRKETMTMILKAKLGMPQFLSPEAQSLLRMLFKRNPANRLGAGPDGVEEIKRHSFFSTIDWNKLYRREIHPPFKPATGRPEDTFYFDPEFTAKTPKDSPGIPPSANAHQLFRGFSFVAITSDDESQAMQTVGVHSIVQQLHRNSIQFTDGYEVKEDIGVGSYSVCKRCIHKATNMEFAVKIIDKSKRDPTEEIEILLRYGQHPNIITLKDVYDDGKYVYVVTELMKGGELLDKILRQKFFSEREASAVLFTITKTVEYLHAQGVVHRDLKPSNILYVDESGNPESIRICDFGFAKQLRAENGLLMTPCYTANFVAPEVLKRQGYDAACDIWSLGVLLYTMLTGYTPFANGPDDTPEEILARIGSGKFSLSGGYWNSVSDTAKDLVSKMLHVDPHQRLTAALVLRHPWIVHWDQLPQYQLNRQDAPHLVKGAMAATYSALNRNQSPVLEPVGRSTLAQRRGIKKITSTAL

On to `C[C@@H]1O[C@@H](Oc2c(-c3ccc(O)cc3)oc3cc(O)cc(O)c3c2=O)[C@H](O)[C@H](OC(=O)N(C)C)[C@H]1OC(=O)N(C)C`, for which, in data set [1], the solubility result is “Insoluble”.
Broadly, the IC50 is the concentration that gives 50% inhibition. As to `CC(=O)CO[C@@H]1[C@@H](OCC(C)=O)[C@@H](O)[C@H](Oc2c(-c3ccc(O)cc3)oc3cc(O)cc(O)c3c2=O)O[C@H]1C`, the concentration for half-maximal inhibition (IC50) in data set [2] worked out at 0.252 µM; in the data set with MCF7 [3], 34.1 µM. For the same compound, the result in the data set with MCF7 [4], in the data set with MCF7 [5] and in the data set with MCF7 [6] was inactive.
On to `CC(=O)O[C@@H]1[C@@H](OC(C)=O)[C@@H](O)[C@H](Oc2c(-c3ccc(O)cc3)oc3cc(O)cc(O)c3c2=O)O[C@H]1C`, for which 45.6 µM corresponded to half-maximal inhibition with MCF7 [3] (IC50). Further, the result in the data set on MCF7 [4], with MCF7 [7] and with MCF7 [5] was inactive. Further, the outcome in the data set on MCF7 [8], with MCF7 [9] and in the data set on MCF7 [6] was Active. For the same compound, the Activity result with MCF-10A is “Non-toxic”.
With `C[C@@H]1O[C@@H](Oc2c(-c3ccc(O)cc3)oc3cc(O)cc(O)c3c2=O)[C@H](O)[C@H](OC(=O)N2CCOCC2)[C@H]1OC(=O)N1CCOCC1`, the solubility entry in [1] is listed as “soluble”.
Same read-out and setting: the result for `C[C@@H]1O[C@@H](Oc2c(-c3ccc(O)cc3)oc3cc(O)cc(O)c3c2=O)[C@H](O)[C@H](OC(=O)N2CCCC2)[C@H]1OC(=O)N1CCCC1` reads “Insoluble”.
